Reference: ChEMBL document CHEMBL1795276, “Synthesis and biological testing of novel pyridoisothiazolones as histone acetyltransferase inhibitors” (Bioorg Med Chem, 2011)
Activity calls are given as the source filed them. The rule behind the calls is not given here.

Columns and labels:
SK-N-SH [1] = test: Growth inhibition of human SK-N-SH cells by CellTiter-96 Aqueous Non-radioactive cell proliferation assay; assay type: functional
Method in brief: (§1)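 SK-N-SH neuroblastoma cells were grown in low-glucose DMEM with 10% FBS, 2 mM L-glutamine and 1% penicillin-streptomycin, and seeded at 5000/well. Compound or DMSO vehicle was added after 24 h, in triplicate.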

[2] = molecular target: T1, Histone acetyltransferase KAT2B (Homo sapiens, UniProt Q92831); test: Inhibition of histone acetylase activity of human recombinant PCAF expressed in Escherichia coli at 50 uM using biotinylated oligopeptide sequences from histone H4 (2-24) substrate by In-vitro time-resolved fluorescence immunosorbent acetyltransferase assay
Method in brief: (§2)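 E. coli-expressed His-tagged human PCAF, Ni-NTA purified. Preincubated 10 min at 30 °C with inhibitor (DMSO solution) in HEPES 100 mM pH 7.5 with 0.1% BSA and 0.8% Triton X-100. Substrate was 20 pmol/well biotinylated H4 2–24 on streptavidin wells; 100 µM acetyl-CoA final; incubation steps 1 h at 30 °C. Acetylation read with anti-acetyl-lysine primary antibody and Eu-labelled anti-rabbit secondary, by time-resolved fluorescence at 340/615 nm; IC50 from RFU versus log concentration.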
Target sequence in this assay (Q92831 whole entry, looked up): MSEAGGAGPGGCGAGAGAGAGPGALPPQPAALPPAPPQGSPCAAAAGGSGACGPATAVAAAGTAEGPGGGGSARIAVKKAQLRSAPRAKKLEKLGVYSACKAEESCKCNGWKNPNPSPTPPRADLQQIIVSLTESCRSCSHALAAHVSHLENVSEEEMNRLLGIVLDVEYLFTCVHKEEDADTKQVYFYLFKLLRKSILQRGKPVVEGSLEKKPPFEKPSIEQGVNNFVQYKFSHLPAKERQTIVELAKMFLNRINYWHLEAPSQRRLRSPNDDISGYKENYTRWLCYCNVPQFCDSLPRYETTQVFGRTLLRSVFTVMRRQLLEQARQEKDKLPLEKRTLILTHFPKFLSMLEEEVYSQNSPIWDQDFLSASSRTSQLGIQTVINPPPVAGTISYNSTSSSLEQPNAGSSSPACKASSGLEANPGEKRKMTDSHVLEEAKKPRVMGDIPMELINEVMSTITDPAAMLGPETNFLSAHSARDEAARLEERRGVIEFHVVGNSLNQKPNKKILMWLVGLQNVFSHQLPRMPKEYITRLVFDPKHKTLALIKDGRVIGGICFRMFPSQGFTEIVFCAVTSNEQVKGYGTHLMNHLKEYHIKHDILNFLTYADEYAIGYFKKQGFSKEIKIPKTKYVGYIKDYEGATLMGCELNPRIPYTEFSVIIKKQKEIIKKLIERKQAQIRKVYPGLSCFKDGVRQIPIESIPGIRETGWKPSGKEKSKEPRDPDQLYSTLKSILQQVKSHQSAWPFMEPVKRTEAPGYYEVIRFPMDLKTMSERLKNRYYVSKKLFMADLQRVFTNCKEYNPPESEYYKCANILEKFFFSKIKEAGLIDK

[3] = molecular target: T1, Histone acetyltransferase KAT2B; test: Inhibition of histone acetylase activity of human recombinant PCAF expressed in Escherichia coli using biotinylated oligopeptide sequences from histone H3 (1-21) substrate by In-vitro time-resolved fluorescence immunosorbent acetyltransferase assay
Method in brief: (§3)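 His-tagged human PCAF from E. coli (IPTG induction at 18 °C overnight), purified on Ni-NTA and stored at pH 6.0. Enzyme was preincubated with inhibitor in DMSO for 10 min at 30 °C in HAT buffer pH 7.5 (0.1% BSA, 0.8% Triton X-100, 100 mM HEPES). Reaction on 20 pmol/well biotinylated H3 1–21 bound to a streptavidin plate, with 100 µM acetyl-CoA final, 1 h at 30 °C. Detection with anti-acetylhistone H3 antibody, then Eu-labelled secondary antibody; time-resolved fluorescence at 340/615 nm. IC50 from RFU plotted against log concentration.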
Target sequence in this assay (Q92831 whole entry): as the sequence (Q92831 whole entry, looked up) above

HCT-116 [4] = test: Growth inhibition of human HCT116 cells at 25 uM by CellTiter-96 Aqueous Non-radioactive cell proliferation assay; assay type: functional; conditions: read-out: GI
Method in brief: (§4)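 HCT116 cells were grown in high-glucose DMEM with 10% FBS, 2 mM L-glutamine, 1% non-essential amino acids and penicillin-streptomycin, and seeded at 4000/well. After 24 h, compound or DMSO vehicle was added; triplicates per concentration.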

[5] = molecular target: T1, Histone acetyltransferase KAT2B; test: Inhibition of histone acetylase activity of human recombinant PCAF expressed in Escherichia coli using biotinylated oligopeptide sequences from histone H4 (2-24) substrate by In-vitro time-resolved fluorescence immunosorbent acetyltransferase assay; method in brief: as §2
Target sequence in this assay (Q92831 whole entry): as the sequence (Q92831 whole entry, looked up) above

HCT-116 [6] = test: Growth inhibition of human HCT116 cells at 20 uM by CellTiter-96 Aqueous Non-radioactive cell proliferation assay; assay type: functional; conditions: read-out: GI; method in brief: as §4
SK-N-SH [7] = test: Growth inhibition of human SK-N-SH cells at 20 uM by CellTiter-96 Aqueous Non-radioactive cell proliferation assay; assay type: functional; conditions: read-out: GI; method in brief: as §1
SK-N-SH [8] = test: Growth inhibition of human SK-N-SH cells at 10 uM by CellTiter-96 Aqueous Non-radioactive cell proliferation assay; assay type: functional; conditions: read-out: GI; method in brief: as §1
[9] = molecular target: T1, Histone acetyltransferase KAT2B; test: Inhibition of histone acetylase activity of human recombinant PCAF expressed in Escherichia coli at 200 uM using biotinylated oligopeptide sequences from histone H4 (2-24) substrate by In-vitro time-resolved fluorescence immunosorbent acetyltransferase assay; method in brief: as §2
Target sequence in this assay (Q92831 whole entry, looked up): as above

[10] = molecular target: T1, Histone acetyltransferase KAT2B; test: Inhibition of histone acetylase activity of human recombinant PCAF expressed in Escherichia coli at 300 uM using biotinylated oligopeptide sequences from histone H3 (1-21) substrate by In-vitro time-resolved fluorescence immunosorbent acetyltransferase assay; method in brief: as §3
Target sequence in this assay (Q92831 whole entry, looked up): as above

[11] = molecular target: T1, Histone acetyltransferase KAT2B; test: Inhibition of histone acetylase activity of human recombinant PCAF expressed in Escherichia coli at 50 uM using biotinylated oligopeptide sequences from histone H3 (1-21) substrate by In-vitro time-resolved fluorescence immunosorbent acetyltransferase assay; method in brief: as §3
Target sequence in this assay (Q92831 whole entry, looked up): as above

MCF7 = test: Growth inhibition of human MCF7 cells by CellTiter-96 Aqueous Non-radioactive cell proliferation assay; assay type: functional
Method in brief: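 MCF-7 cells were grown in RPMI-1640 with 10% FBS, 2 mM L-glutamine and penicillin-streptomycin, and seeded at 5000/well. Compounds or DMSO were added after 24 h; three replicates per concentration.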

[12] = molecular target: T1, Histone acetyltransferase KAT2B; test: Inhibition of histone acetylase activity of human recombinant PCAF expressed in Escherichia coli using biotinylated oligopeptide sequences from histone H3 (1-21) substrate in presence of 1 mmol/L DTT by In-vitro time-resolved fluorescence immunosorbent acetyltransferase assay
Target sequence in this assay (Q92831 whole entry, looked up): as above

[13] = molecular target: T1, Histone acetyltransferase KAT2B; test: Inhibition of histone acetylase activity of human recombinant PCAF expressed in Escherichia coli at 25 uM using biotinylated oligopeptide sequences from histone H3 (1-21) substrate by In-vitro time-resolved fluorescence immunosorbent acetyltransferase assay; method in brief: as §3
Target sequence in this assay (Q92831 whole entry, looked up): as above

SK-N-SH [14] = test: Growth inhibition of human SK-N-SH cells at 25 uM by CellTiter-96 Aqueous Non-radioactive cell proliferation assay; assay type: functional; conditions: read-out: GI; method in brief: as §1
HCT-116 [15] = test: Growth inhibition of human HCT116 cells by CellTiter-96 Aqueous Non-radioactive cell proliferation assay; assay type: functional; method in brief: as §4
SK-N-SH [16] = test: Growth inhibition of human SK-N-SH cells at 100 uM by CellTiter-96 Aqueous Non-radioactive cell proliferation assay; assay type: functional; conditions: read-out: GI; method in brief: as §1
HCT-116 [17] = test: Growth inhibition of human HCT116 cells at 100 uM by CellTiter-96 Aqueous Non-radioactive cell proliferation assay; assay type: functional; conditions: read-out: GI; method in brief: as §4
SK-N-SH [18] = test: Growth inhibition of human SK-N-SH cells at 40 uM by CellTiter-96 Aqueous Non-radioactive cell proliferation assay; assay type: functional; conditions: read-out: GI; method in brief: as §1
HCT-116 [19] = test: Growth inhibition of human HCT116 cells at 40 uM by CellTiter-96 Aqueous Non-radioactive cell proliferation assay; assay type: functional; conditions: read-out: GI; method in brief: as §4
[20] = molecular target: T1, Histone acetyltransferase KAT2B; test: Inhibition of histone acetylase activity of human recombinant PCAF expressed in Escherichia coli at 10 uM using biotinylated oligopeptide sequences from histone H3 (1-21) substrate by In-vitro time-resolved fluorescence immunosorbent acetyltransferase assay; method in brief: as §3
SK-N-SH [21] = test: Growth inhibition of human SK-N-SH cells at 5 to 25 uM incubated for 6 to 72 hrs by CellTiter-96 Aqueous Non-radioactive cell proliferation assay; assay type: functional, cell-based
Method in brief: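 Time course in SK-N-SH cells (5000/well, low-glucose DMEM with 10% FBS). Compound at 5, 10 or 25 µM was added 24 h after seeding, and growth was followed up to 72 h of incubation by CellTiter 96 AQueous absorbance, relative to DMSO control.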

GI50 (SK-N-SH [1]) | IC50 [3] | Structure (SMILES) | inhibition of growth at 25 µM (HCT-116 [4]) | other results
53.5 µM | 4.91 µM | O=c1c2cc([N+](=O)[O-])cnc2sn1-c1ccc(Br)cc1 |  | IC50 [5]: 0.86 µM; GI50 (MCF7): 44.2 µM
 | 11.8 µM | O=c1c2cc([N+](=O)[O-])cnc2sn1-c1ccc([N+](=O)[O-])cc1 |  | IC50 [5]: 15.8 µM
25.7 µM |  | Cc1cc(C)c2c(=O)n(CC(=O)Nc3ccc(F)cc3C)sc2n1 |  | GI50 (HCT-116 [15]): 22.6 µM; inhibition [11]: 48%
 | 12.9 µM | Cc1cnc2sn(-c3ccc(Oc4ccccc4)cc3)c(=O)c2c1 | 29% | inhibition of growth at 25 µM (SK-N-SH [14]): 32%
 | 3.69 µM | Cc1ccc(-n2sc3cc(F)ccc3c2=O)cc1 |  | inhibition of growth at 100 µM (SK-N-SH [16]): 35%; inhibition of growth at 100 µM (HCT-116 [17]): 49%
12.2 µM | 6.51 µM | COc1ccc(-n2sc3ncc(C)cc3c2=O)cc1 | 40% | 
 | 15.3 µM | Cc1cnc2sn(-c3ccc([N+](=O)[O-])cc3)c(=O)c2c1 |  | IC50 [5]: 2.72 µM
10.3 µM | 1.64 µM | O=c1c2cccnc2sn1-c1ccc(F)cc1 | 28% | IC50 [5]: 0.72 µM; growth inhibition (GI) (SK-N-SH [21]): Dose-dependent effect; GI50 (MCF7): 37.2 µM

The remaining lines, values behind:

Structure (SMILES) | GI50 (SK-N-SH [1]) | IC50 [3] | inhibition of growth at 25 µM (HCT-116 [4]) | other results
O=c1c2cccnc2sn1-c1ccc(Cl)cc1 | 16.1 µM | 3.53 µM | 23% | inhibition [2]: 87%
O=c1c2cccnc2sn1-c1ccccc1 |  | 7.85 µM |  | inhibition [2]: 88%
O=c1c2cccnc2sn1-c1ccc([N+](=O)[O-])cc1 |  | 4.1 µM |  | IC50 [5]: 2.99 µM
O=c1c2cccnc2sn1-c1ccc(Cl)c(Cl)c1 |  | 4.57 µM |  | inhibition [2]: 91%; inhibition of growth at 20 µM (HCT-116 [6]): 56%; inhibition of growth at 20 µM (SK-N-SH [7]): 37%
O=c1c2cccnc2sn1Cc1ccc(Cl)cc1 |  | 17.5 µM | 97% | inhibition of growth at 10 µM (SK-N-SH [8]): 20%
O=c1c2cccnc2sn1-c1ccc(Br)cc1 |  | 4.43 µM |  | 
C=C(C)C(C(=O)OC)n1scc(NCc2ccccc2)c1=O (stereo not given) |  |  |  | inhibition [9]: 20%; inhibition [10]: 48%
O=c1c2cccnc2[s+]([O-])n1Cc1ccc(Cl)c(Cl)c1 (stereo not given) |  |  |  | inhibition [11]: 11%
O=c1c2cccnc2sn1Cc1ccc(C(F)(F)F)cc1 | 0.48 µM | 130 µM | 38% | IC50 [5]: 25.5 µM; GI50 (MCF7): 30.2 µM
O=c1c2ccc([N+](=O)[O-])cc2sn1Cc1ccccc1 |  | 7.66 µM |  | IC50 [5]: 51.3 µM
COc1ccc(-n2sc3ncccc3c2=O)cc1 | 19.2 µM | 5.71 µM | 29% | 
CCCCc1ccc(-n2sc3ncccc3c2=O)cc1 | 8.93 µM | 15.9 µM | 21% | 
O=c1ccsn1-c1ccc(Cl)c([N+](=O)[O-])c1 | 23.2 µM | 4.8 µM |  | 
COc1ccc(-n2sc3ncc([N+](=O)[O-])cc3c2=O)cc1 |  | 3.42 µM |  | IC50 [5]: 1.83 µM; inhibition [12]: inactive
Oc1nsc2ncccc12 |  |  |  | inhibition [11]: 17%
CCCCc1ccc(-n2sc3ncc(-c4ccccc4)cc3c2=O)cc1 |  |  | 33% | inhibition [13]: 49%; inhibition of growth at 25 µM (SK-N-SH [14]): 55%

Structure (SMILES) | GI50 (SK-N-SH [1]) | IC50 [3] | inhibition of growth at 25 µM (HCT-116 [4]) | other results
Cc1cc(C)c2c(=O)n(CC(=O)Nc3ccc(Cl)cc3)sc2n1 | 22.1 µM |  |  | GI50 (HCT-116 [15]): 35.8 µM; inhibition [11]: 38%
Cc1ccc(-n2sc3ncccc3c2=O)cc1 | 6.2 µM | 4.63 µM | 20% | inhibition [2]: 75%
O=c1c2cccnc2sn1Cc1ccc(F)cc1 |  | 86.3 µM |  | 
O=C1c2cccnc2S(=O)(=O)N1Cc1ccc(Cl)c(Cl)c1 |  |  |  | inhibition [11]: 6%
Cc1ccc(Cn2sc3ncccc3c2=O)cc1 |  | 27.9 µM | 79% | inhibition of growth at 10 µM (SK-N-SH [8]): 31%
Cc1cnc2sn(-c3ccc(Br)cc3)c(=O)c2c1 | 21.3 µM | 2.99 µM | < 5% | 
O=c1c2cccnc2sn1Cc1ccc(F)c(F)c1 |  | 101 µM |  | 
COc1cccc(Cn2sc3ncccc3c2=O)c1 |  | 22.2 µM | 42% | inhibition of growth at 10 µM (SK-N-SH [8]): 26%
O=c1c2cccnc2sn1Cc1ccc(Cl)c(Cl)c1 | 9.53 µM | 6.94 µM |  | GI50 (HCT-116 [15]): 15.8 µM
O=c1c2ccccc2sn1-c1nc2ccccc2s1 |  |  |  | inhibition [11]: 46%
O=C(Cn1sc2cc(F)ccc2c1=O)Nc1nc(-c2ccccc2)cs1 |  |  |  | inhibition of growth at 40 µM (SK-N-SH [18]): < 5%; inhibition [11]: 21%; inhibition of growth at 40 µM (HCT-116 [19]): < 5%
O=c1c2cc([N+](=O)[O-])cnc2sn1-c1ccc(Oc2ccccc2)cc1 |  |  | < 10% | inhibition of growth at 25 µM (SK-N-SH [14]): < 5%; inhibition [20]: 48%
COc1cccc(-n2sc3ncccc3c2=O)c1 |  | 5.03 µM |  | 
O=c1c2cccnc2sn1Cc1ccccc1 |  | 23 µM |  | 
O=c1c2cccnc2sn1-c1ccc(F)c(F)c1 |  | 5.9 µM |  | 
O=C1/C(=C/c2ccc3c(c2)OCO3)C(=S)SN1Cc1ccco1 |  |  |  | inhibition [13]: < 5%
